Test results taken from ChEMBL document CHEMBL5329156, “Discovery and development of novel substituted monohydrazides as potent antifungal agents” (RSC Med Chem, 2023).
Values after ≈ are worked out from the molar mass of the structure shown. Active and inactive are the calls of the source. No cut-off for these calls is given here.

Key:
Candida albicans [1] = experiment: Antifungal activity against itraconazole/fluconazole susceptible Candida albicans ATCC MYA-2310 assessed as fungal growth inhibition by double dilution method; format: functional
Outline: (§1)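 Broth microdilution after CLSI M27-A3/M38-A2 with minor modifications. A single colony was grown overnight in YPD at 35 °C with shaking at 200 rpm. Cells were mixed 1:1 with compound (final 0.06-31.3 µg/mL, from DMSO stocks) and incubated 48 h at 35 °C.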

Candida albicans [2] = experiment: Antifungal activity against Candida albicans ATCC 10231 assessed as fungal growth inhibition by double dilution method; format: functional
Outline: (§2)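 Broth microdilution after CLSI M27-A3/M38-A2 with minor changes. Single colony grown overnight in YPD at 35 °C, 200 rpm. Compound final range 0.06-31.3 µg/mL; incubated 48 h at 35 °C.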

Pichia kudriavzevii [3] = experiment: Antifungal activity against Pichia kudriavzevii ATCC 6258 assessed as fungal growth inhibition by double dilution method; format: functional; outline: as §2
Candida albicans [4] = experiment: Antifungal activity against itraconazole/fluconazole resistant Candida albicans ATCC MYA-1003 assessed as fungal growth inhibition by double dilution method; format: functional; outline: as §1
Aspergillus fumigatus [5] = experiment: Antifungal activity against Aspergillus fumigatus NRRL 6113 assessed as fungal growth inhibition by double dilution method; format: functional
HEK293 = experiment: Cytotoxicity against human HEK-293 cells assessed as reduction in cell viability at 31.3 microg/ml; format: toxicity, cell-based; details: dose 31.3 µg/ml
Outline: (§3)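 Cells in DMEM with 10% FBS and 1% Pen/Strep, seeded at 10,000 cells/well and held overnight at 37 °C, 5% CO2. Compounds added at final 31.3-0.12 µg/mL (0.05% DMSO vehicle) for 24 h. Resazurin then added for 6 h; fluorescence read at ex 560/em 590. Triton X-100 1% as positive control; values normalized to vehicle. Run in quadruplicate.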

Candida albicans [6] = experiment: Antifungal activity against itraconazole/fluconazole resistant Candida albicans ATCC 90819 assessed as fungal growth inhibition by double dilution method; format: functional; outline: as §1
[Candida] auris [7] = Antifungal activity against Candida auris AR Bank # 0390 assessed as fungal growth inhibition by double dilution method; format: functional; details: Candidozyma auris; outline: as §2
Aspergillus nidulans = experiment: Antifungal activity against Aspergillus nidulans ATCC 38163 assessed as fungal growth inhibition by double dilution method; format: functional
[Candida] auris [8] = Antifungal activity against Candida auris AR Bank # 0384 assessed as fungal growth inhibition by double dilution method; format: functional; details: Candidozyma auris; outline: as §2
Candida albicans [9] = experiment: Antifungal activity against itraconazole/fluconazole susceptible Candida albicans ATCC MYA-2876 assessed as fungal growth inhibition by double dilution method; format: functional; outline: as §1
Nakaseomyces glabratus [10] = experiment: Antifungal activity against Candida glabrata ATCC 22019 assessed as fungal growth inhibition by double dilution method; format: functional; outline: as §2
Aspergillus fumigatus [11] = experiment: Antifungal activity against Aspergillus fumigatus NRRL 163 assessed as fungal growth inhibition by double dilution method; format: functional
Candida albicans [12] = experiment: Antifungal activity against itraconazole/fluconazole resistant Candida albicans ATCC MYA-1237 assessed as fungal growth inhibition by double dilution method; format: functional; outline: as §1
Aspergillus fumigatus [13] = experiment: Antifungal activity against Aspergillus fumigatus NRRL 5109 assessed as fungal growth inhibition by double dilution method; format: functional
[14] = Cytotoxicity against human HepG2 cells assessed as cell survival at 31.3 microg/ml relative to control; format: toxicity, cell-based; details: at 31.3 µg/mL, read-out: Activity; outline: as §3
Aspergillus flavus = experiment: Antifungal activity against Aspergillus flavus ATCC MYA-3631 assessed as fungal growth inhibition by double dilution method; format: functional
J774.A1 = experiment: Cytotoxicity against J774A.1 cells assessed as reduction in cell viability at 31.3 microg/ml; format: toxicity, cell-based; details: mouse, dose 31.3 µg/ml; outline: as §3
Nakaseomyces glabratus [15] = experiment: Antifungal activity against Candida glabrata ATCC 2001 assessed as fungal growth inhibition by double dilution method; format: functional; outline: as §2
Cryptococcus neoformans = experiment: Antifungal activity against Cryptococcus neoformans ATCC MYA-895 assessed as fungal growth inhibition by double dilution method; format: functional; outline: as §2
Candida albicans [16] = experiment: Antifungal activity against Candida albicans ATCC 64124 assessed as fungal growth inhibition by double dilution method; format: functional; outline: as §1
Aspergillus terreus = experiment: Antifungal activity against Aspergillus terreus ATCC MYA-3633 assessed as fungal growth inhibition by double dilution method; format: functional
Candida albicans [17] = experiment: Antibiofilm activity against Candida albicans ATCC 10231 assessed as reduction in biofilm production at 1.96 to 3.9 microg/ml by biofilm formation assay; format: functional, organism-based; details: dose 1.96-3.9 µg/ml
[Candida] auris [18] = Antifungal activity against Candida auris AR Bank # 390 assessed as fungal growth inhibition by double dilution method; format: functional; details: Candidozyma auris; outline: as §2
[Candida] auris [19] = Antifungal activity against Candida auris AR Bank # 385 assessed as fungal growth inhibition by double dilution method; format: functional; details: Candidozyma auris; outline: as §2
[Candida] auris [20] = Antifungal activity against Candida auris AR Bank # 386 assessed as fungal growth inhibition by double dilution method; format: functional; details: Candidozyma auris; outline: as §2
[Candida] auris [21] = Antifungal activity against Candida auris AR Bank # 383 assessed as fungal growth inhibition by double dilution method; format: functional; details: Candidozyma auris; outline: as §2
[Candida] auris [22] = Antifungal activity against Candida auris AR Bank # 389 assessed as fungal growth inhibition by double dilution method; format: functional; details: Candidozyma auris; outline: as §2
Candida duobushaemulonii [23] = experiment: Antifungal activity against Candida duobushaemulonii AR Bank # 391 assessed as fungal growth inhibition by double dilution method; format: functional; details: Candidozyma duobushaemuli; outline: as §2
[Candida] auris [24] = Antifungal activity against Candida auris AR Bank # 387 assessed as fungal growth inhibition by double dilution method; format: functional; details: Candidozyma auris; outline: as §2
Candida albicans [25] = experiment: Antibiofilm activity against Candida albicans ATCC 10231 assessed as reduction in preformed biofilm production by biofilm formation assay; format: functional, organism-based
Outline: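 After PBS washes, XTT 0.5 mg/mL with 1 µM menadione added, 3 h at 37 °C in the dark; absorbance read at 450 nm.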

[Candida] auris [26] = Antifungal activity against Candida auris AR Bank # 388 assessed as fungal growth inhibition by double dilution method; format: functional; details: Candidozyma auris; outline: as §2
Saccharomyces cerevisiae [27] = experiment: Antifungal activity against Saccharomyces cerevisiae AR Bank # 399 assessed as fungal growth inhibition by double dilution method; format: functional; outline: as §2
Clavispora lusitaniae = experiment: Antifungal activity against Clavispora lusitaniae AR Bank # 398 assessed as fungal growth inhibition by double dilution method; format: functional; outline: as §2
HepG2 = experiment: Cytotoxicity against human HepG2 cells assessed as reduction in cell viability upto 31.3 microg/ml; format: toxicity, cell-based; details: dose < 31.3 µg/ml; outline: as §3
[Candida] auris [28] = Antifungal activity against Candida auris AR Bank # 381 assessed as fungal growth inhibition by double dilution method; format: functional; details: Candidozyma auris; outline: as §2
[Candida] haemuloni [29] = Antifungal activity against Candida haemulonii AR Bank # 393 assessed as fungal growth inhibition by double dilution method; format: functional; details: Candidozyma haemuli; outline: as §2
[Candida] haemuloni [30] = Antifungal activity against Candida haemulonii AR Bank # 395 assessed as fungal growth inhibition by double dilution method; format: functional; details: Candidozyma haemuli; outline: as §2
[Candida] auris [31] = Antifungal activity against Candida auris AR Bank # 382 assessed as fungal growth inhibition by double dilution method; format: functional; details: Candidozyma auris; outline: as §2
Kodamaea ohmeri = experiment: Antifungal activity against Kodamaea ohmeri AR Bank # 396 assessed as fungal growth inhibition by double dilution method; format: functional; outline: as §2
Candida albicans [32] = experiment: Antifungal activity against Candida albicans ATCC 10231 assessed as fungal growth inhibition by time kill studies; format: functional, organism-based
Outline: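 Overnight YPD culture (35 °C, 200 rpm) diluted in RPMI 1640 to ~1×10⁵ CFU/mL. […] Samples at 0, 3, 6, 9, 12, 18 and 24 h were 10-fold diluted and plated on PDA; colonies counted after 48 h at 35 °C. Run in duplicate.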

[Candida] auris [33] = Antifungal activity against Candida auris AR Bank # 384 assessed as fungal growth inhibition by double dilution method; format: functional; details: Candidozyma auris; outline: as §2
Candida duobushaemulonii [34] = experiment: Antifungal activity against Candida duobushaemulonii AR Bank # 392 assessed as fungal growth inhibition by double dilution method; format: functional; details: Candidozyma duobushaemuli; outline: as §2
Candida duobushaemulonii [35] = experiment: Antifungal activity against Candida duobushaemulonii AR Bank # 394 assessed as fungal growth inhibition by double dilution method; format: functional; details: Candidozyma duobushaemuli; outline: as §2
Saccharomyces cerevisiae [36] = experiment: Antifungal activity against Saccharomyces cerevisiae AR Bank # 400 assessed as fungal growth inhibition by double dilution method; format: functional; outline: as §2
Pichia kudriavzevii [37] = experiment: Antifungal activity against Pichia kudriavzevii AR Bank # 397 assessed as fungal growth inhibition by double dilution method; format: functional; outline: as §2

Compound: O=C(NNc1cccc(F)c1)c1cnccn1
- MIC (Candida albicans [1]): 7.8 µg/mL (≈ 33.6 µM)
- MIC (Candida albicans [2]): 0.24 µg/mL (≈ 1.03 µM)
- MIC (Pichia kudriavzevii [3]): 0.49 µg/mL (≈ 2.11 µM)
- MIC (Candida albicans [4]): 0.98 µg/mL (≈ 4.22 µM)
- MIC (Aspergillus fumigatus [5]): > 31.3 µg/mL
- Activity (HEK293): Non-Toxic
- MIC (Candida albicans [6]): 0.98 µg/mL (≈ 4.22 µM)
- MIC ([Candida] auris [7]): 0.98 µg/mL (≈ 4.22 µM)
- MIC (Aspergillus nidulans): 0.98 µg/mL (≈ 4.22 µM)
- MIC ([Candida] auris [8]): 0.98 µg/mL (≈ 4.22 µM)
- MIC (Candida albicans [9]): 3.9 µg/mL (≈ 16.8 µM)
- MIC (Nakaseomyces glabratus [10]): 3.9 µg/mL (≈ 16.8 µM)
- MIC (Aspergillus fumigatus [11]): > 31.3 µg/mL
- MIC (Candida albicans [12]): 0.98 µg/mL (≈ 4.22 µM)
- MIC (Aspergillus fumigatus [13]): > 31.3 µg/mL
- viability at 31.3 microg/ml [14]: 94%
- MIC (Aspergillus flavus): 15.6 µg/mL (≈ 67.2 µM)
- Activity (J774.A1): Non-Toxic
- MIC (Nakaseomyces glabratus [15]): 7.8 µg/mL (≈ 33.6 µM)
- MIC (Cryptococcus neoformans): 0.12 µg/mL (≈ 0.517 µM)
- MIC (Candida albicans [16]): 1.95 µg/mL (≈ 8.4 µM)
- MIC (Aspergillus terreus): 0.98 µg/mL (≈ 4.22 µM)

Compound: O=C(NNc1cccc(Cl)c1)c1ccccn1
- Activity (Candida albicans [17]): Active
- MIC (Candida albicans [1]): 0.98 µg/mL (≈ 3.96 µM)
- MIC (Candida albicans [2]): 0.12 µg/mL (≈ 0.484 µM)
- MIC ([Candida] auris [18]): 0.49 µg/mL (≈ 1.98 µM)
- MIC (Pichia kudriavzevii [3]): 0.49 µg/mL (≈ 1.98 µM)
- MIC (Candida albicans [4]): 0.49 µg/mL (≈ 1.98 µM)
- MIC (Aspergillus fumigatus [5]): > 31.3 µg/mL
- MIC ([Candida] auris [19]): 0.49 µg/mL (≈ 1.98 µM)
- MIC ([Candida] auris [20]): 0.24 µg/mL (≈ 0.969 µM)
- MIC ([Candida] auris [21]): 0.49 µg/mL (≈ 1.98 µM)
- MIC ([Candida] auris [22]): 0.49 µg/mL (≈ 1.98 µM)
- Activity (HEK293): Non-Toxic
- MIC (Candida albicans [6]): 0.49 µg/mL (≈ 1.98 µM)
- MIC ([Candida] auris [7]): 0.98 µg/mL (≈ 3.96 µM)
- MIC (Candida duobushaemulonii [23]): 0.24 µg/mL (≈ 0.969 µM)
- MIC ([Candida] auris [24]): 0.49 µg/mL (≈ 1.98 µM)
- Activity (Candida albicans [25]): inactive
- MIC (Aspergillus nidulans): 0.24 µg/mL (≈ 0.969 µM)
- MIC ([Candida] auris [26]): 0.49 µg/mL (≈ 1.98 µM)
- MIC (Saccharomyces cerevisiae [27]): 0.98 µg/mL (≈ 3.96 µM)
- MIC ([Candida] auris [8]): 0.98 µg/mL (≈ 3.96 µM)
- MIC (Clavispora lusitaniae): 0.98 µg/mL (≈ 3.96 µM)
- Activity (HepG2): Non-Toxic
- MIC (Candida albicans [9]): 0.98 µg/mL (≈ 3.96 µM)
- MIC (Nakaseomyces glabratus [10]): 1.95 µg/mL (≈ 7.87 µM)
- MIC (Aspergillus fumigatus [11]): > 31.3 µg/mL
- MIC ([Candida] auris [28]): 0.98 µg/mL (≈ 3.96 µM)
- MIC (Candida albicans [12]): 0.98 µg/mL (≈ 3.96 µM)
- MIC ([Candida] haemuloni [29]): 0.12 µg/mL (≈ 0.484 µM)
- MIC (Aspergillus fumigatus [13]): > 31.3 µg/mL
- MIC (Aspergillus flavus): > 31.3 µg/mL
- Activity (J774.A1): Non-Toxic
- MIC (Nakaseomyces glabratus [15]): 1.95 µg/mL (≈ 7.87 µM)
- MIC ([Candida] haemuloni [30]): ≤ 0.06 µg/mL
- MIC ([Candida] auris [31]): 0.49 µg/mL (≈ 1.98 µM)
- MIC (Kodamaea ohmeri): 0.12 µg/mL (≈ 0.484 µM)
- Activity (Candida albicans [32]): Dose-Dependent Effect
- MIC ([Candida] auris [33]): 0.98 µg/mL (≈ 3.96 µM)
- MIC (Cryptococcus neoformans): 0.12 µg/mL (≈ 0.484 µM)
- MIC (Candida duobushaemulonii [34]): 0.24 µg/mL (≈ 0.969 µM)
- MIC (Candida duobushaemulonii [35]): 12 µg/mL (≈ 48.4 µM)
- MIC (Saccharomyces cerevisiae [36]): 0.98 µg/mL (≈ 3.96 µM)
- MIC (Pichia kudriavzevii [37]): 0.12 µg/mL (≈ 0.484 µM)
- MIC (Candida albicans [16]): 0.98 µg/mL (≈ 3.96 µM)
- MIC (Aspergillus terreus): 0.98 µg/mL (≈ 3.96 µM)
